Assay results collected from several papers.
Compare with care: the assays were run in different laboratories.
Target: Calcium/calmodulin-dependent protein kinase type 1G (CAMK1G, Homo sapiens, UniProt Q96NX5)

CO[C@@H](C)c1c(Nc2ccc([C@@H](N(C)C(=O)C3CCS(=O)(=O)CC3)C(F)(F)F)cc2)cnc2cc(Cl)nn12
remaining binding (cell-free assay; competition with immobilised ligand; 1 µM): 100%

O=C1Nc2ccc(Cl)cc2C1=Cc1cc(Cl)c(O)c(Cl)c1
remaining signal (cell-free assay; 0.5 µM): 96.6%

CN1CC(Oc2cnc(C#N)cc2-c2ccn3nc(NC(=O)C4CC4)cc3c2)C1
inhibition (enzyme activity; inhibitor; 1 µM): -1%

N#CCCc1ccc2c(c1)-c1[nH]c3ccc([N+](=O)[O-])cc3c1CC(=O)N2
remaining signal (cell-free assay; 0.5 µM): 103%

O=C(NCCCC1CCCCC1)c1ccc(CNC(=O)c2cnn(-c3ccccc3)c2C(F)(F)F)cc1
remaining binding (cell-free assay; competition with immobilised ligand; 0.1 µM): 100%

Cc1ccc(C(=O)Nc2ccc(CN3CCN(C)CC3)c(C(F)(F)F)c2)cc1C#Cc1cnc2cccnn12
remaining signal (cell-free assay; 23.5 nM): 95%

Nc1ncnc2occ(-c3ccc(NC(=O)Nc4cc(C(F)(F)F)ccc4F)cc3)c12
remaining signal (cell-free assay; 20 µM): 41%

COc1cc(Cl)c(C(=O)N[C@@H](CN[C@H]2CC[C@@H](N)CC2)Cc2ccc(C#N)cc2)cc1-c1ccc(CN[C@H](C)c2ccc(C)cc2)o1
remaining activity (enzyme activity; inhibitor; 1 µM): 99%

O=C1NC(c2ccccn2)Sc2ccccc21 (stereo not drawn)
remaining binding (cell-free assay; competition with immobilised ligand; 1 µM): 100%

O=C(Nc1cnn(-c2csc(C(=O)NC3COC3)c2)c1)Nc1ccccc1Cl
remaining activity (enzyme activity; inhibitor; 5 µM): 94.2%

c1ccc(N2CCN(Cc3nc4ccccc4[nH]3)CC2)nc1
remaining binding (cell-free assay; competition with immobilised ligand; 1 µM): 100%

Cc1cc(NC(=O)c2cccc3cc(-c4cccc5[nH]nc(N)c45)ccc23)ccc1F
activity vs control (enzyme activity; inhibitor; 0.1 µM): 102%

CC(C)(O)[C@H]1CC[C@H](Nc2ccc3ncc(-c4cccc(C(F)(F)F)c4)n3n2)CC1
remaining activity (enzyme activity; inhibitor; 1 µM): 81.6%

Cc1sc(C(=O)NC2COC2)cc1-n1cc(NC(=O)Nc2c(F)cccc2Cl)cn1
remaining activity (enzyme activity; inhibitor; 10 µM): 93.1%

COc1cc2c(Nc3ccc(Br)cc3F)ncnc2cc1OCC1CCN(C)CC1
remaining signal (cell-free assay; 0.5 µM): 101%
